Data as given in ChEMBL document CHEMBL1147503, “Syntheses and structure-activity relationship studies of piperidine-substituted quinolones as nonpeptide gonadotropin releasing hormone antagonists” (Bioorg Med Chem Lett, 2004).
pIC50: −log10 of the molar value.

Key:
CHO = test: In vitro inhibitory concentration against GnRH-stimulated phosphatidyl inositol hydrolysis by cloned chinese hamster ovary cells stably expressing human GnRH receptor; format: functional, cell-based; settings: Cricetulus griseus
[1] = target: T1, Gonadotropin-releasing hormone receptor (Homo sapiens, UniProt P30968); test: Inhibitory concentration against binding of [125I]buserelin to human Gonadotropin-releasing hormone receptor
T1 sequence (P30968 whole entry): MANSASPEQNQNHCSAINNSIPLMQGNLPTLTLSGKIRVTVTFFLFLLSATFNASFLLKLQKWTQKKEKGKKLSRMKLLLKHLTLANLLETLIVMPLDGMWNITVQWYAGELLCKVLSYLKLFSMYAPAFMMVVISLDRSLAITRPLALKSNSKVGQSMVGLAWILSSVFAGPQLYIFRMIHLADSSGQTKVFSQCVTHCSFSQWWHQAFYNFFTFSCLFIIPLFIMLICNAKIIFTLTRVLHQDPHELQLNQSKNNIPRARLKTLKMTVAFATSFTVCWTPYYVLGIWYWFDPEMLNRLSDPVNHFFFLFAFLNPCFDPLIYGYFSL
How it was run: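 Competitive displacement of the GnRH receptor agonist radioligand [125I]buserelin from the human GnRH receptor, with 0.1% BSA present in the binding assay.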

[2] = target: T2, Gonadotropin-releasing hormone receptor (Rattus norvegicus, UniProt P30969); test: Inhibitory concentration against binding of rat Gonadotropin-releasing hormone receptor using [125I]buserelin
T2 sequence (P30969 whole entry): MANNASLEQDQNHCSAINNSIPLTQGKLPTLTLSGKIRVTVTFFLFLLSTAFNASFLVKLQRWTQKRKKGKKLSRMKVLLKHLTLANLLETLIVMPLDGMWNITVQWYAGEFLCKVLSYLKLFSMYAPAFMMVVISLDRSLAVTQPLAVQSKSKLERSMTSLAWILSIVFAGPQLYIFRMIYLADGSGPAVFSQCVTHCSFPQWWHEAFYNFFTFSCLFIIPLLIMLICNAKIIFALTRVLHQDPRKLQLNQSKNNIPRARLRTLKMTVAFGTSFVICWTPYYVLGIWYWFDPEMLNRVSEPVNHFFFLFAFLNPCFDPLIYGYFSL

[3] = Clearance rate in dog; format: ADME, organism-based, Canis lupus familiaris; settings: in vivo, read-out: Clearance rate
[4] = Oral bioavailability in dog; format: ADME, organism-based, Canis lupus familiaris; settings: in vivo
[5] = target: T3, Gonadotropin-releasing hormone receptor (Rattus norvegicus) (UniProt P30969); test: Inhibitory activity against binding of rat Gonadotropin-releasing hormone receptor using [125I]buserelin at 10 uM
T3 sequence (whole entry): T2 sequence (P30969 whole entry)

Structure (SMILES)	pIC50 [2]	pIC50 (CHO)	other results
Cc1cc(C)cc(-c2c(OCC[C@@H]3CCC[C@H](C)N3)c3cc(C(=O)Nc4ccncn4)c(Cl)cc3[nH]c2=O)c1	–	8.06	pIC50 [1]: 9.30
Cc1cc(C)cc(-c2c(OCCC3NCCc4ccccc43)c3cc([N+](=O)[O-])c(Cl)cc3[nH]c2=O)c1 (stereo not given)	6.12	–	–
Cc1cc(-c2c(O)nc3cc(Cl)c(C(=O)Nc4ccncn4)cc3c2OCC[C@@H]2CCCCN2)cc(C)c1C	–	8.66	clearance [3]: 36.8 mL/min/kg; bioavailability [4]: 4.4%
Cc1cc(C)cc(-c2c(O)nc3cc(Cl)c([N+](=O)[O-])cc3c2OCCc2ccccn2)c1	–	–	inhibition [5]: 86%
Cc1cc(C)cc(-c2c(OCC[C@@H]3CCC[C@H](CCCc4ccccc4)N3)c3cc([N+](=O)[O-])c(Cl)cc3[nH]c2=O)c1	6.40	–	–
CCC1CCC[C@@H](CCOc2c(-c3cc(C)cc(C)c3)c(=O)[nH]c3cc(Cl)c(C(=O)Nc4ccncn4)cc23)N1 (stereo not given in full)	–	–	pIC50 [1]: 8.24
Cc1cc(C)cc(-c2c(OCC[C@@H]3CCC[C@@H](C)N3)c3cc(C(=O)Nc4ccncn4)c(Cl)cc3[nH]c2=O)c1	–	7.94	pIC50 [1]: 9.30
Cc1cc(C)cc(-c2c(O)nc3cc(Cl)c(C(=O)Nc4ccncn4)cc3c2OCC[C@@H]2CCCCN2)c1	–	8.30	–
Cc1cc(-c2c(OCC[C@@H]3CCC[C@H](C)N3)c3cc(C(=O)Nc4ccncn4)c(Cl)cc3[nH]c2=O)cc(C)c1C	–	8.01	pIC50 [1]: 9.22
Cc1cc(-c2c(OCC[C@@H]3CCCC(C(F)(F)F)N3)c3cc(C(=O)Nc4ccncn4)c(Cl)cc3[nH]c2=O)cc(C)c1C (stereo not given in full)	–	7.74	pIC50 [1]: 8.70; clearance [3]: 21.6 mL/min/kg; bioavailability [4]: 14.6%
Cc1cc(C)cc(-c2c(O)nc3cc(Cl)c([N+](=O)[O-])cc3c2OCCC2CCc3ccccc3N2)c1 (stereo not given)	–	–	inhibition [5]: 85%

More lines, main results first:

pIC50 [2]	Structure (SMILES)	pIC50 (CHO)	other results
8.00	Cc1cc(C)cc(-c2c(O)nc3cc(Cl)c([N+](=O)[O-])cc3c2OCCC2CCCCN2)c1 (single isomer, unassigned)	–	–
7.82	Cc1cc(C)cc(-c2c(O)nc3cc(Cl)c([N+](=O)[O-])cc3c2OCC[C@@H]2CCC[C@H](C)N2)c1	–	–
7.74	CC[C@H]1CCC[C@@H](CCOc2c(-c3cc(C)cc(C)c3)c(O)nc3cc(Cl)c([N+](=O)[O-])cc23)N1	–	–
7.35	Cc1cc(C)cc(-c2c(O)nc3cc(Cl)c([N+](=O)[O-])cc3c2OCCC2NCCCC2C)c1 (stereo not given)	–	–
7.15	Cc1cc(C)cc(-c2c(O)nc3cc(Cl)c([N+](=O)[O-])cc3c2OCC[C@@H]2Cc3ccccc3CN2)c1	–	–
7.20	Cc1cc(C)cc(-c2c(OCCC3CCC(C)CN3)c3cc([N+](=O)[O-])c(Cl)cc3[nH]c2=O)c1 (stereo not given)	–	–
